This is an account of results in article PMC3327328 (Molecular Biology of the Cell, 2012).

Test [1] concerns the target human Survivin H80R (Homo sapiens, UniProt O15392, H80R). The experiment in a line: ITC binding of histone H3 peptides to human Survivin H80R. The settings on record: pH 6.8, 25°C, HEPES:citric acid:Ches, 10 mM β-mercaptoethanol, single-site model, n/b = no binding. The gist of the method: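 Mutant human Survivin from bacteria, Ni2+-resin purified, octahistidine tag removed by thrombin, then Superdex200. ITC at pH 6.8 in citric acid–Ches–HEPES buffer, 25°C. 1.2 mM histone H3 tail peptide titrated into 0.1 mM protein over sixteen injections 180 s apart. Kd from a single-site fit with stoichiometry, ΔH and Ka variable, using a baseline offset for dilution heats.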

In test [2] the target is X. laevis class B Survivin (xl wt, xSurvivin-B) (Xenopus laevis, UniProt Q8JGN5). The experiment in a line: ITC binding of histone H3 peptides to Xenopus Survivin class B wild type. The settings on record: pH 8.2, 25°C, HEPES:citric acid:Ches, 10 mM β-mercaptoethanol, single-site model, n/b = no binding.
Chain of X. laevis class B Survivin (xl wt, xSurvivin-B) (Q8JGN5 whole entry): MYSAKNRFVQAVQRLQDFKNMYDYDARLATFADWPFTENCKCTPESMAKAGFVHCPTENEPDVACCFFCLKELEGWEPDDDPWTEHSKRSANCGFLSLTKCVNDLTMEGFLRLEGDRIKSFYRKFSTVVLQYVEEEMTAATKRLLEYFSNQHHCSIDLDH
Test [3] concerns the target human Survivin K62A (human) (UniProt O15392). Description: ITC. (In general: ITC needs no label: the signal is the heat of the interaction.)
Test [4] deals with human Survivin H80A (human) (UniProt O15392). Description: ITC.
Chain of human Survivin H80A (human) (O15392 whole entry H80A): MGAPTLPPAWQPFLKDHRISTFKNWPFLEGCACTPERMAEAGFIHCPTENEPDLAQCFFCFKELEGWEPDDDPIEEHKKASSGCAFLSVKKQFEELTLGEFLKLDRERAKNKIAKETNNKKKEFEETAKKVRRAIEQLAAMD
Test [5] addresses human Survivin K62A (Homo sapiens, UniProt O15392, K62A). The experiment in a line: ITC binding of histone H3 peptides to human Survivin K62A. Put shortly:
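ITC at pH 7.8 with recombinant human Survivin K62A (bacterially expressed, His tag thrombin-cleaved, gel-filtered) binding H3T3ph(1-4) and unmodified H3(1-4) peptides. Syringe peptide 1.2 mM, cell protein 0.1 mM, sixteen injections 180 s apart. Kd from a single-binding-site model with stoichiometry, ΔH and Ka variable. Baseline offset corrects for heats of dilution.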

Test [6] concerns the target human Survivin (hs wt, class A) (Homo sapiens, UniProt O15392). The experiment in a line: ITC binding of histone H3 peptides to human Survivin wild type.
In test [7] the target is human Survivin wild type (human) (UniProt O15392). Description: ITC.
Chain of human Survivin wild type (human) (O15392 whole entry): as the sequence (O15392 whole entry H80A) above, with A80H counted along it
In test [8] the target is T1, Xenopus laevis class B Survivin R89H (X. laevis, UniProt Q8JGN5 1-160, R89H). Description: ITC.
T1 sequence (Q8JGN5 whole entry R89H): as the sequence (Q8JGN5 whole entry) above, with R89H counted along it
Test [9] addresses T2, human Survivin wild type (human, UniProt O15392 1-142). The experiment in a line: ITC.
The target of test [10] is T2, human Survivin wild type. Description: ITC. The source holds these as a separate data set.
Test [11] addresses T2, human Survivin wild type. The experiment in a line: ITC. This is another data set of the same source.
Test [12] concerns the target T2, human Survivin wild type. The experiment in a line: ITC. The source holds these as a separate data set.
In test [13] the target is T2, human Survivin wild type. The experiment in a line: ITC. The source holds these as a separate data set.
The target in test [14] is T1, Xenopus laevis class B Survivin R89H. The experiment in a line: ITC. The source holds these as a separate data set.
In test [15] the target is T2, human Survivin wild type. The experiment in a line: ITC. This is another data set of the same source.
Test [16] addresses T2, human Survivin wild type. The experiment in a line: ITC. The source holds these as a separate data set.
Test [17] has as its target human Survivin K62A (human, UniProt O15392 1-142, K62A). Description: crystal structure.

Read-outs that look alike come from different tables or passages of the source. Square brackets hold non-standard residues; d marks the D form. Ends that are not written are not given here. Peptide text beside a SMILES is read from it. pT = C[C@@H](OP(=O)(O)O)[C@H](N)C(=O)O

T2 sequence (O15392 whole entry): as the sequence (O15392 whole entry H80A) above, with A80H counted along it
Chain of human Survivin K62A (human) (O15392 whole entry K62A): as the sequence (O15392 whole entry H80A) above, with K62A, A80H counted along it
Chain of human Survivin (hs wt, class A) (O15392 whole entry): as the sequence (O15392 whole entry H80A) above, with A80H counted along it
Chain of human Survivin K62A (Homo sapiens, UniProt O15392, K62A) (O15392 whole entry K62A): as the sequence (O15392 whole entry H80A) above, with K62A, A80H counted along it
Chain of human Survivin K62A (human, UniProt O15392 1-142, K62A) (O15392 whole entry K62A): as the sequence (O15392 whole entry H80A) above, with K62A, A80H counted along it
Chain of human Survivin H80R (O15392 whole entry H80R): as the sequence (O15392 whole entry H80A) above, with A80R counted along it

Take `C[C@H](N)C(=O)N[C@@H](CCCNC(=N)N)C(=O)N[C@H](C(=O)N[C@@H](CCCCN)C(=O)N[C@@H](CCC(N)=O)C(=O)N[C@H](C(=O)N[C@@H](C)C(=O)N[C@@H](CCCNC(=N)N)C(=O)N[C@@H](CCCCN)C(=O)N[C@@H](CO)C(=O)N[C@H](C(=O)NCC(=O)O)[C@@H](C)O)[C@@H](C)O)[C@@H](C)O` [H3T3(1-12)]: the “Kd (dissociation constant)” value in test [1] and in test [2] was “n/b” throughout.
As a reminder, the Kd is the equilibrium constant for the complex coming apart. A higher Kd goes with weaker binding. For orientation: stoichiometry N means a count of units in the complex or per binding partner. In [3], “histone H3 N-terminal peptide ARTK, unmodified” registered a Kd of 31.3 µM, a dH of -4.61 kcal/mol and a stoichiometry N of 1.22. In test [4], this molecule had a Kd of 236 µM, a dH of -3.3 kcal/mol and a stoichiometry N of 0.99.
On to `C[C@H](N)C(=O)N[C@@H](CCCNC(=N)N)C(=O)N[C@H](C(=O)N[C@@H](CCCCN)C(=O)O)[C@@H](C)O` [H3T3(1-4)] (H-ARTK-OH), for which the figures for the dissociation constant (Kd) in test [5] and in test [6] were 31.3 ± 2 µM and 60.6 ± 4 µM, respectively.
For the molecule AR[pT]K [histone H3 N-terminal peptide ARTphK, phosphorylated on T3], in test [7], the dissociation constant Kd amounted to 61.7 µM, the dH was -2.12 kcal/mol and the stoichiometry N came to 1.05.
As to AR[pT]KQTARKSTG [histone H3 N-terminal peptide ARTphKQTARKSTG, phosphorylated on T3], the dH was -4.57 ± 0.04 kcal/mol in [8]; -5.64 ± 0.02 kcal/mol in test [9]; -4.65 ± 0.05 kcal/mol in test [10]; -4.13 ± 0.22 kcal/mol in test [11]; -4.72 ± 0.06 kcal/mol in test [12]; -6.85 ± 0.02 kcal/mol in [13]. Besides, the results for the dH in test [14], in [15] and in [16] were -0.87 ± 0.015 kcal/mol, -0.67 ± 0.05 kcal/mol and -4.88 ± 0.03 kcal/mol, respectively. The “stoichiometry N” value in test [8] was 1.09 ± 0.004; in test [9], 1.13 ± 0.001; in test [10], 1.12 ± 0.01; in test [11], 1.23 ± 0.02; in [12], 1.2 ± 0.01; in test [13] it was 1.01 ± 0.002. Moreover, the “stoichiometry N” value in [14] is 1.04 ± 0.01; in test [15], 1.35 ± 0.06; in test [16], 1.03 ± 0.002.
Take ARTKQTARKSTG [histone H3 N-terminal peptide ARTKQTARKSTG, unmodified]: the Kd came out at 5.21 ± 0.39 µM in test [8]; 11.8 ± 1 µM in test [9]; 13.3 ± 0.7 µM in [10]; 30.2 ± 1.2 µM in [11]; 17.1 ± 0.8 µM in [12]; 21.4 ± 3.2 µM in test [13]. For the same molecule, the Kd came out at 12.9 ± 1.4 µM in test [14], 21 ± 1.8 µM in test [15] and 9.67 ± 0.31 µM in test [16]. Besides, the dH in test [8] is -2.69 ± 0.04 kcal/mol; in [9] it was -2.49 ± 0.06 kcal/mol; in test [10], -3.21 ± 0.05 kcal/mol; in test [11] it was -3.43 ± 0.05 kcal/mol; in test [12], -3.32 ± 0.05 kcal/mol; in test [13], -4.32 ± 0.23 kcal/mol. The dH in test [14] is -2.72 ± 0.06 kcal/mol; in test [15], -1.89 ± 0.04 kcal/mol; in test [16], -2.79 ± 0.02 kcal/mol. Also, the “stoichiometry N” value in test [8] worked out at 1.15 ± 0.01; in test [9], 1.26 ± 0.01; in [10] it was 1.36 ± 0.01; in test [11], 1.32 ± 0.01; in test [12], 1.33 ± 0.01; in test [13], 1.37 ± 0.04. For the same molecule, the “stoichiometry N” value in test [14] was 1.34 ± 0.02; in [15] it was 1.56 ± 0.02; in test [16], 1.29 ± 0.01. Moreover, in test [17], the binding result is on record as “binds”.
In test [7], ARTK [histone H3 N-terminal peptide ARTK, unmodified] had an equilibrium dissociation constant (Kd) of 60.6 µM, a dH of -3.16 kcal/mol and a stoichiometry N of 1.27.
